The record followed here is ChEMBL document CHEMBL5143652, “Quinazolinones as allosteric fourth-generation EGFR inhibitors for the treatment of NSCLC” (Bioorg Med Chem Lett, 2022).

The subject of data set [1] is BaF3. The experiment in a line: Antiproliferative activity against mouse BaF3 cells harboring EGFR L858R/T790M double mutant assessed as inhibition of cell growth. It counts as functional, cell-based. The method, boiled down: (§1)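 Ba/F3 proliferation assay with the compound alone (single-agent readout, no cetuximab). Cellular IC50 is reported in μM.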
The nature of data set [2]: AUC (0 to 8 hrs) in mouse at 3 mg/kg, iv or 20 mg/kg, po. The following applies: in vivo. Details: dose 3 mg/kg, route iv. It counts as ADME, organism-based.
The subject of data set [3] is BaF3. Briefly: Antiproliferative activity against mouse BaF3 cells harboring EGFR L858R/T790M double mutant assessed as inhibition of cell growth in presence of cetuximab. The format is functional, cell-based. The method, boiled down:
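Ba/F3 proliferation assay, second readout: cells co-treated with cetuximab to prevent EGFR dimer formation. Cellular IC50 is reported in μM.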

A short description of data set [4]: Half life in mouse at 3 mg/kg, iv. It counts as ADME, organism-based. The following applies: in vivo.
Data set [5] is described as follows: Volume of distribution at steady state in mouse at 3 mg/kg, iv or 20 mg/kg, po. The following applies: in vivo, read-out: Vdss. The format is ADME, organism-based.
Data set [6] can be described thus: Oral bioavailability in mouse at 20 mg/kg. The format is ADME, organism-based. The following applies: in vivo.
A short description of data set [7]: Clearance in mouse at 3 mg/kg, iv. The settings on record: in vivo. It counts as ADME, organism-based.
The target in data set [8] is Epidermal growth factor receptor (Homo sapiens, UniProt P00533, L858R/T790M). The experiment in a line: biochemical.
Epidermal growth factor receptor, sequence (P00533 25-1210 T790M/L858R limits assumed): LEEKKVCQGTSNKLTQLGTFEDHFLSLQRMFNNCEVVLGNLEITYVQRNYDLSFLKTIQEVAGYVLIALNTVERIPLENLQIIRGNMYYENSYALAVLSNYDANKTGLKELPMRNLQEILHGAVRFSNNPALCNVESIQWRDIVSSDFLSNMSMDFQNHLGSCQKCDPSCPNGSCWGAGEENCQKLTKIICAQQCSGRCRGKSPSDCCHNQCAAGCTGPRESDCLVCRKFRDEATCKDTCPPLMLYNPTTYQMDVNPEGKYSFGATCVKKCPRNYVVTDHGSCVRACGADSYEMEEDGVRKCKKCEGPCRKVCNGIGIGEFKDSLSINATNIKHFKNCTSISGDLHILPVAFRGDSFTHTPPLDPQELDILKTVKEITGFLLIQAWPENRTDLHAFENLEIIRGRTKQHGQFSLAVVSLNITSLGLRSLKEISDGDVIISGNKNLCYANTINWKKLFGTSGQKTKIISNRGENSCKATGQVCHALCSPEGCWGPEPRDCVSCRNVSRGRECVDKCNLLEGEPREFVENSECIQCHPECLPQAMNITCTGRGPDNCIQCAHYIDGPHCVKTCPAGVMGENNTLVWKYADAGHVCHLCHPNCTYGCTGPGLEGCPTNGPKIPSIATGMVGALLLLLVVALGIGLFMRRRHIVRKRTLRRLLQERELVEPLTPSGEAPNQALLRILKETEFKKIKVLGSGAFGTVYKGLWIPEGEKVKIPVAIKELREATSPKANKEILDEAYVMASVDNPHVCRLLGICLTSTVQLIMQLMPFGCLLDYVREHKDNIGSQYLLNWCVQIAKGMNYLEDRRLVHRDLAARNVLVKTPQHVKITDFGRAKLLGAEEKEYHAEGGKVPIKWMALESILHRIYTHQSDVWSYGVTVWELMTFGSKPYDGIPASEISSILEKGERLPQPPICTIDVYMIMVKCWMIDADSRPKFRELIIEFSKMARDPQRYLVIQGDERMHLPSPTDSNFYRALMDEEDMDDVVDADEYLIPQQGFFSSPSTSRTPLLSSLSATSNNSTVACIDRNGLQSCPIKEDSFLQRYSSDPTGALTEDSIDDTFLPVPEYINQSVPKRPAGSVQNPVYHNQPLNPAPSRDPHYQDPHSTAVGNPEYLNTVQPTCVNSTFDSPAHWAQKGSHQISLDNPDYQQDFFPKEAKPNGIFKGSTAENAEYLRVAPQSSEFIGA
Data set [9] has as its system BaF3. The experiment in a line: Antiproliferative activity against mouse BaF3 cells harboring EGFR L858R/T790M/C797S triple mutant assessed as inhibition of cell growth. It counts as functional, cell-based. The method, boiled down:
as §1

For data set [10], the system named is NCI-H1975. Briefly: Antitumor activity against human NCI-H1975 cells harboring EGFR L858R/T790M mutant xenografted in rat assessed as tumor growth inhibition at 50 mg/kg, po administered once daily for 20 days and measured on 35 day. The format is functional, organism-based. On the technique in general: A xenograft is tissue or cells of one species grown in another, often human tumour cells in immunodeficient mice.

Data set [11] can be described thus: Half life in rat at 1 mg/kg, iv. The format is ADME, organism-based. The settings on record: in vivo.
The nature of data set [12]: Oral bioavailability in rat at 10 mg/kg. The format is ADME, organism-based. The following applies: in vivo.
The test system of data set [13] is NCI-H1975. The experiment in a line: Antitumor activity against human NCI-H1975 cells harboring EGFR L858R/T790M mutant xenografted in rat assessed as slower regrowth of tumor at 50 mg/kg, po administered once daily for 20 days and measured on 35 day. The format is functional, organism-based.
The test system of data set [14] is NCI-H1975. Briefly: Antitumor activity against human NCI-H1975 cells harboring EGFR L858R/T790M mutant xenografted in rat assessed as slower regrowth of tumor at 50 mg/kg, po administered once daily for 20 days and measured on 35 day.
Data set [15] is described as follows: Clearance in rat at 1 mg/kg, iv. The settings on record: in vivo. The format is ADME, organism-based.
The test system of data set [16] is NCI-H1975. The experiment in a line: Antitumor activity against human NCI-H1975 cells harboring EGFR L858R/T790M mutant xenografted in rat assessed as tumor growth inhibition at 25 mg/kg, po administered once daily for 20 days and measured on 35 day. It counts as functional, organism-based.

Broadly, the pIC50 is −log10 of the IC50, conventionally taken in molar units. In general, AUC(0-t) refers to exposure summed from dosing to a finite time, without extrapolation to infinity. Usually half-life stands for the time in which the quantity being followed falls by half. Read a high half-life as slow decline. As a reminder, the clearance is the rate of elimination divided by the concentration. Low readings indicate inefficient removal, high ones efficient removal.

pIC50: −log10 of the molar value. Calls of active or inactive are those of the source. No cut-off for these calls is given here.

Consider `CN1CCC(c2ccc(-c3ccc4c(c3)C(=O)N(C(C(=O)Nc3nccs3)c3cccc(F)c3)C4)cc2)CC1` (configuration not stated), for which the pIC50 is 5.97 in the data set on BaF3 [1], 7.70 in the data set with BaF3 [3], 9.70 in [8] and 6.82 with BaF3 [9]. Besides, the AUC(0-t) in data set [2] amounted to 1000 ng·h/mL. In addition, the half-life in data set [4] is 3.1 h. Further, the Vd in data set [5] worked out at 2.4 L/kg. The compound also yielded a F in data set [6] of 4%. Further, the clearance in data set [7] is 13.9 mL/min/kg.

Regarding `O=C(Nc1nccs1)C(c1cc(F)ccc1O)N1Cc2ccccc2C1=O` (configuration not stated), the negative logarithm of the IC50 (pIC50) is under 5.00 in the data set on BaF3 [1] and 6.66 in the data set with BaF3 [3].

`CN1CCN(c2ccc(-c3ccc4c(c3)C(=O)N(C(C(=O)Nc3nccs3)c3cccc(F)c3)CC4)cc2)CC1` (configuration not stated): the pIC50 with BaF3 [1] was 5.80; in the data set with BaF3 [3] it was 6.90; in data set [8], 8.17.

On to `CN1CCC(c2ccc(-c3ccc4ncn(C(C(=O)Nc5nccs5)c5ccccc5)c(=O)c4c3F)cc2)CC1` (configuration not stated), for which the result with NCI-H1975 [10], in the data set on NCI-H1975 [13], with NCI-H1975 [14] and with NCI-H1975 [16] was Active. The same compound registered a t1/2 in [11] of 3.5 h. The F in [12] is 24%. In data set [15], this compound registered a clearance of 30 mL/min/kg.

Consider `O=C(Nc1nccs1)C(c1cc(F)ccc1O)N1Cc2ccc(-c3ccc(N4CCNCC4)cc3)cc2C1=O` (configuration not stated), for which the pIC50 is 6.21 in the data set on BaF3 [1] and 7.68 in the data set with BaF3 [3]. The compound further registered an AUC(0-t) in [2] of 2520 ng·h/mL. The same compound gave a half-life in [4] of 3 h. The Vd in [5] came out at 0.6 L/kg. Moreover, in data set [7], the clearance amounted to 5 mL/min/kg.

For the compound `CN1CCC(c2ccc(-c3ccc4ncn(C(C(=O)Nc5nccs5)c5ccccc5)c(=O)c4n3)cc2)CC1` (configuration not stated), the values for the pIC50 in the data set on BaF3 [1], in the data set on BaF3 [3] and in the data set on BaF3 [9] were 5.77, 7.80 and 7.05, respectively.

`CN1CCC(c2ccc(-c3ccc4c(c3)CCN(C(C(=O)Nc3nccs3)c3cccc(F)c3)C4=O)cc2)CC1` (configuration not stated): the pIC50 is 5.70 in the data set with BaF3 [1] and 8.66 in data set [8].

As to `CN1CCC(c2ccc(-c3ccc4ncn(C(C(=O)Nc5nccs5)c5ccccc5)c(=O)c4c3)cc2)CC1` (configuration not stated), the pIC50 is 6.11 in the data set on BaF3 [1] and 7.30 in the data set with BaF3 [9].

Regarding `CN1CCN(c2ccc(-c3ccc4cnn(C(C(=O)Nc5nccs5)c5ccccc5)c(=O)c4c3)cc2)CC1` (configuration not stated), the values for the pIC50 (with BaF3 [1]; with BaF3 [3]; in data set [8]) were 5.67, 6.42 and 7.99, respectively.

Regarding `CN1CCN(c2ccc(-c3ccc4ccn(C(C(=O)Nc5nccs5)c5ccccc5)c(=O)c4c3)cc2)CC1` (configuration not stated), the pIC50 with BaF3 [1] is 5.73.

For `CN1CCC(c2ccc(-c3cc4c(=O)n(C(C(=O)Nc5nccs5)c5ccccc5)cnc4cc3F)cc2)CC1` (configuration not stated), the negative-log IC50 (pIC50) in the data set with BaF3 [1] is 5.52; in the data set on BaF3 [3], 7.14; in [8], 8.85; with BaF3 [9], 6.55.

Turning to `CN1CCC(c2ccc(-c3ccc4c(c3)C(=O)N(C(C(=O)Nc3nccs3)c3cccc(F)c3)CC4)cc2)CC1` (configuration not stated), the pIC50 in the data set on BaF3 [1] was 5.83; in the data set with BaF3 [3] it was 7.00; in data set [8], 8.49.

As for `CN1CCC(c2ccc(-c3cnc4ncn(C(C(=O)Nc5nccs5)c5ccccc5)c(=O)c4c3)cc2)CC1` (configuration not stated), the negative logarithm of the IC50 (pIC50) with BaF3 [1] was 5.94; in the data set on BaF3 [3] it was 7.64; in data set [8] it was 8.72; in the data set with BaF3 [9], 6.51.

Regarding `CN1CCN(c2ccc(-c3ccc4c(=O)n(C(C(=O)Nc5nccs5)c5ccccc5)ccc4c3)cc2)CC1` (configuration not stated), the values for the negative-log IC50 (pIC50) (with BaF3 [1]; in the data set on BaF3 [3]; in data set [8]) were 5.90, 7.21 and 8.47, respectively.

Regarding `CN1CCC(c2ccc(-c3ccc4cnn(C(C(=O)Nc5nccs5)c5ccccc5)c(=O)c4c3)cc2)CC1` (configuration not stated), the pIC50 with BaF3 [1] is 5.81; in the data set with BaF3 [3] it was 6.68; with BaF3 [9], 6.36.

With `CN1CCC(c2ccc(-c3ccc4ccn(C(C(=O)Nc5nccs5)c5ccccc5)c(=O)c4c3)cc2)CC1` (configuration not stated), the pIC50 is 5.82 with BaF3 [1], 7.15 with BaF3 [3], 8.74 in [8] and 6.42 with BaF3 [9].

With `CN1CCC(c2ccc(-c3ccc4c(=O)n(C(C(=O)Nc5nccs5)c5ccccc5)cnc4c3)cc2)CC1` (configuration not stated), the negative-log IC50 (pIC50) with BaF3 [1] is 5.61; in the data set with BaF3 [3] it was 6.65; in data set [8], 8.24; with BaF3 [9] it was 6.05.

As to `CN1CCC(c2ccc(-c3ccc4c(=O)n(C(C(=O)Nc5nccs5)c5ccccc5)ncc4c3)cc2)CC1` (configuration not stated), the pIC50 in the data set with BaF3 [1] is 5.91; in [8] it was 8.01; in the data set on BaF3 [9], 6.00.

In the case of `CN1CCN(c2ccc(-c3ccc4c(c3)C(=O)N(C(C(=O)Nc3nccs3)c3cccc(F)c3)C4)cc2)CC1` (configuration not stated), the pIC50 is 5.70 in the data set on BaF3 [1] and 8.74 in [8].

As to `CN1CCN(c2ccc(-c3ccc4c(=O)n(C(C(=O)Nc5nccs5)c5ccccc5)ncc4c3)cc2)CC1` (configuration not stated), the pIC50 is 5.46 in the data set on BaF3 [1] and 5.78 in the data set with BaF3 [3].

Regarding `CN1CCC(c2ccc(-c3cc(F)c4ncn(C(C(=O)Nc5nccs5)c5ccccc5)c(=O)c4c3)cc2)CC1` (configuration not stated), the pIC50 with BaF3 [1] was 6.09; in the data set with BaF3 [3] it was 8.00; with BaF3 [9] it was 6.82.

`CN1CCC(c2ccc(-c3ccc4c(c3)C(=O)N(C(C(=O)Nc3nccs3)c3cc(F)ccc3O)C4)cc2)CC1` (configuration not stated): the pIC50 with BaF3 [1] was 7.30; with BaF3 [3] it was 8.22; in [8] it was 10.00. Besides, the AUC(0-t) in data set [2] was 2400 ng·h/mL. Further, in data set [4], the half-life is 2.3 h. The Vd in data set [5] was 2.5 L/kg. Moreover, the F in data set [6] worked out at 15%. Further, the clearance in data set [7] came to 15.7 mL/min/kg.

For `CN1CCN(c2ccc(-c3ccc4c(=O)n(C(C(=O)Nc5nccs5)c5ccccc5)cnc4c3)cc2)CC1` (configuration not stated), the figures for the negative-log IC50 (pIC50) (in the data set on BaF3 [1]; in the data set with BaF3 [3]; in data set [8]) were 5.70, 6.43 and 8.51, respectively.

In the case of `CN1CCN(c2ccc(-c3ccc4c(c3)C(=O)N(C(C(=O)Nc3nccs3)c3cc(F)ccc3O)C4)cc2)CC1` (configuration not stated), the pIC50 was 6.31 with BaF3 [1], 8.22 in the data set with BaF3 [3] and 9.52 in [8]. The exposure AUC(0-t) in data set [2] is 1350 ng·h/mL. This compound also showed a half-life in data set [4] of 2.8 h. Also, the Vd in [5] was found to be 1.8 L/kg. The F in data set [6] is recorded as 2%. Besides, the clearance in [7] is 10.3 mL/min/kg.

As to `CN1CCN(c2ccc(-c3ccc4c(c3)C(=O)N(C(C(=O)Nc3nccs3)c3ccccc3)C4)cc2)CC1` (configuration not stated), the pIC50 with BaF3 [1] is 5.59; in the data set on BaF3 [3], 7.37; in data set [8], 9.05.

As for `CN1CCN(c2ccc(-c3ccc4ncn(C(C(=O)Nc5nccs5)c5ccccc5)c(=O)c4c3)cc2)CC1` (configuration not stated), the negative logarithm of the IC50 (pIC50) was 5.63 in the data set on BaF3 [1], 7.68 in the data set on BaF3 [3] and 9.05 in data set [8].

With `CN1CCC(c2ccc(-c3ccc4c(=O)n(C(C(=O)Nc5nccs5)c5ccccc5)ccc4c3)cc2)CC1` (configuration not stated), the negative logarithm of the IC50 (pIC50) is 5.89 in the data set on BaF3 [1], 7.62 in the data set on BaF3 [3], 8.92 in data set [8] and 6.30 in the data set with BaF3 [9].
